Source: ChEMBL document CHEMBL4715911, “Quest for a potent antimalarial drug lead: Synthesis and evaluation of 6,7-dimethoxyquinazoline-2,4-diamines” (Bioorg Med Chem, 2021)

Tests used:
Plasmodium falciparum = test: Antimalarial activity against Plasmodium falciparum NF54 assessed as inhibition of parasite growth incubated for 48 hrs by [3H]hypoxanthine incorporation assay based liquid scintillation counting method; format: functional, organism-based
Outline: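 ³H-hypoxanthine incorporation against erythrocytic P. falciparum NF54 (drug-sensitive). Culture in hypoxanthine-free RPMI 1640 with HEPES, NaHCO3, neomycin and Albumax, on human A+ red cells at 2.5% hematocrit, 0.3% parasitemia. Eleven 3-fold dilutions spanning 100 to 0.002 µg/mL. 37 °C in 4% CO2/3% O2/93% N2. Label (0.5 µCi) added after 48 h, then a further 24 h. Scintillation counting. IC50 from 4-parameter logistic fit, average of two independent determinations.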

L6 = test: Cytotoxicity against rat L6 cells assessed as reduction in cell viability incubated for 70 hrs by resazurin dye based fluorescence assay; conditions: L6, 70 h
Outline: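 L6 rat skeletal myoblasts seeded at 4000 cells/well in RPMI 1640 with 1% L-glutamine and 10% FBS. Eleven 3-fold drug dilutions (100 to 0.002 µg/mL) added 24 h after seeding, then 70 h incubation. Resazurin added for 2 h. Fluorescence read at ex 536/em 588 nm. IC50 from 4-parameter logistic fit, average of two independent determinations.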

[1] = Selectivity index, ratio of IC50 for cytotoxicity against rat L6 cells to IC50 for antimalarial activity against Plasmodium falciparum NF54; format: toxicity, cell-based; conditions: read-out: Ratio IC50
Outline: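 SI calculated as L6 cytotoxicity IC50 divided by P. falciparum NF54 IC50, both measured in parallel in vitro assays.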

Plasmodium berghei [2] = test: Antimalarial activity against Plasmodium berghei NK65 infected in ICR mouse assessed as reduction in parasitemia at 66.3 mg/kg, po qd for 4 days by Diff-Quik staining based microscopic method (reference value: 0%); format: functional; conditions: 96 h, time 4 day
Plasmodium berghei [3] = test: Antimalarial activity against Plasmodium berghei NK65 infected in ICR mouse assessed as animal mean survival days at 66.3 mg/kg, po qd for 4 days (reference value: 6.2 day); format: functional; conditions: time 4 day
Plasmodium berghei [4] = test: Antimalarial activity against Plasmodium berghei NK65 infected in ICR mouse assessed as reduction in parasitemia at 58.2 mg/kg, po qd for 4 days by Diff-Quik staining based microscopic method (reference value: 0%); format: functional; conditions: 96 h, time 4 day
Plasmodium berghei [5] = test: Antimalarial activity against Plasmodium berghei NK65 infected in ICR mouse assessed as animal mean survival days at 58.2 mg/kg, po qd for 4 days (reference value: 6.2 +/-0.5 day); format: functional; conditions: time 4 day
Plasmodium berghei [6] = test: Antimalarial activity against Plasmodium berghei NK65 infected in ICR mouse assessed as reduction in parasitemia at 58.4 mg/kg, po qd for 4 days by Diff-Quik staining based microscopic method (reference value: 0%); format: functional; conditions: 96 h, time 4 day
Plasmodium berghei [7] = test: Antimalarial activity against Plasmodium berghei NK65 infected in ICR mouse assessed as animal mean survival days at 58.4 mg/kg, po qd for 4 days (reference value: 6.2 day); format: functional; conditions: time 4 day
Plasmodium berghei [8] = test: Antimalarial activity against Plasmodium berghei NK65 infected in ICR mouse assessed as parasitemia at 50 mg/kg, po qd for 4 days by Diff-Quik staining based microscopic method (reference value: 28.4 +/- 10.2%); format: functional; conditions: time 4 day
Plasmodium berghei [9] = test: Antimalarial activity against Plasmodium berghei NK65 infected in ICR mouse assessed as reduction in parasitemia at 50 mg/kg, po qd for 4 days by Diff-Quik staining based microscopic method (reference value: 0%); format: functional; conditions: 96 h, time 4 day
Plasmodium berghei [10] = test: Antimalarial activity against Plasmodium berghei NK65 infected in ICR mouse assessed as animal mean survival days at 50 mg/kg, po qd for 4 days (reference value: 6.2 +/- 0.5 day); format: functional; conditions: time 4 day

## CCC(CC)Nc1nc(Nc2ccncc2)nc2cc(OC)c(OC)cc12
Plasmodium falciparum
  IC50: 0.0518 µM
L6
  IC50: 110 µM
[1]
  selectivity ratio: 2130

## CCCCNc1nc(NCCCOCC)nc2cc(OC)c(OC)cc12
Plasmodium falciparum
  IC50: 0.0276 µM
L6
  IC50: 4.46 µM
[1]
  selectivity ratio: 161

## CCCCNc1nc(NCC)c2cc(OC)c(OC)cc2n1
Plasmodium falciparum
  IC50: 0.023 µM
L6
  IC50: 5.29 µM
[1]
  selectivity ratio: 230

## COc1cc2nc(N3CCCC3)nc(N)c2cc1OC
Plasmodium falciparum
  IC50: 1.66 µM
L6
  IC50: 28.2 µM
[1]
  selectivity ratio: 17

## COc1cc2nc(N3CCCC3)nc(NC(C)C)c2cc1OC
L6
  IC50: 12.5 µM
[1]
  selectivity ratio: 3430

## COc1cc2nc(N3CCCC3)nc(NCc3ccccc3)c2cc1OC
Plasmodium falciparum
  IC50: 0.00549 µM
L6
  IC50: 9.49 µM
[1]
  selectivity ratio: 1900

## CCCCNc1nc(Nc2cccnc2)nc2cc(OC)c(OC)cc12
Plasmodium falciparum
  IC50: 0.0254 µM
L6
  IC50: 150 µM
[1]
  selectivity ratio: 5900

## CCNc1nc(NCc2ccccc2)nc2cc(OC)c(OC)cc12
Plasmodium falciparum
  IC50: 0.0148 µM
L6
  IC50: 5.44 µM
[1]
  selectivity ratio: 367

## COc1cc2nc(Nc3ccncc3)nc(NCc3cccnc3)c2cc1OC.Cl.Cl
Plasmodium berghei [2]
  inhibition in vivo at 66.3 mg/kg: 27.1%
Plasmodium berghei [3]
  MSD: 8.7 days

## CCCCCCCCNc1nc(Nc2ccncc2)nc2cc(OC)c(OC)cc12
Plasmodium falciparum
  IC50: 0.0073 µM
L6
  IC50: 1.76 µM
[1]
  selectivity ratio: 241

## CCCCNc1nc(NCCCC)c2cc(OC)c(OC)cc2n1
Plasmodium falciparum
  IC50: 0.0021 µM
L6
  IC50: 3.67 µM
[1]
  selectivity ratio: 1750

## CCC(CC)Nc1nc(Nc2cccnc2)nc2cc(OC)c(OC)cc12
Plasmodium falciparum
  IC50: 0.019 µM
L6
  IC50: 155 µM
[1]
  selectivity ratio: 8190

## CCNc1nc(Cl)nc2cc(OC)c(OC)cc12
Plasmodium falciparum
  IC50: 15.8 µM
L6
  IC50: 52.6 µM
[1]
  selectivity ratio: 3.33

## CCNc1nc(NCCc2ccccc2)nc2cc(OC)c(OC)cc12
Plasmodium falciparum
  IC50: 0.017 µM
L6
  IC50: 1.68 µM
[1]
  selectivity ratio: 99

## COc1cc2nc(Nc3cccnc3)nc(Nc3ccccc3C)c2cc1OC
Plasmodium falciparum
  IC50: 0.0206 µM
L6
  IC50: 170 µM
[1]
  selectivity ratio: 8250

## CCCCNc1ncnc2cc(OC)c(OC)cc12
Plasmodium falciparum
  IC50: 4.71 µM
L6
  IC50: 73.6 µM
[1]
  selectivity ratio: 15.6

## CCNc1nc(Nc2cccnc2)nc2cc(OC)c(OC)cc12
Plasmodium falciparum
  IC50: 0.00614 µM
L6
  IC50: 112 µM
[1]
  selectivity ratio: 18200

## CCCCNc1nc(Nc2ccncc2)nc2cc(OC)c(OC)cc12
Plasmodium falciparum
  IC50: 0.00567 µM
L6
  IC50: 105 µM

## CCCCNc1nc(NCc2ccccn2)nc2cc(OC)c(OC)cc12
Plasmodium falciparum
  IC50: 0.0109 µM
L6
  IC50: 10.6 µM
[1]
  selectivity ratio: 1000

## COc1cc2nc(Nc3ccncc3)nc(NC(C)C)c2cc1OC.Cl.Cl
Plasmodium berghei [4]
  inhibition in vivo at 58.2 mg/kg: 39.5%
Plasmodium berghei [5]
  MSD: 8.3 days

## CCNc1nc(Nc2ccncc2)nc2cc(OC)c(OC)cc12.Cl
Plasmodium berghei [6]
  inhibition in vivo at 58.4 mg/kg: 1%
Plasmodium berghei [7]
  MSD: 7 days

## COc1cc2nc(N3CCCC3)nc(NC(C)c3ccccc3)c2cc1OC (stereo unspecified)
Plasmodium falciparum
  IC50: 0.01 µM
L6
  IC50: 4.81 µM
[1]
  selectivity ratio: 481
Plasmodium berghei [8]
  Activity: 2.5%
Plasmodium berghei [9]
  inhibition in vivo at 50 mg/kg: 90.4%
Plasmodium berghei [10]
  MSD: 19.8 days

## CCCCCCCCNc1nc(Nc2ccncc2)nc2cc(OC)c(OC)cc12.Cl
Plasmodium berghei [6]
  inhibition in vivo at 58.4 mg/kg: 54.8%
Plasmodium berghei [7]
  MSD: 7.3 days

## COc1cc2nc(N3CCCC3)nc(Nc3ccccc3C)c2cc1OC
Plasmodium falciparum
  IC50: 0.0329 µM
L6
  IC50: 8.46 µM
[1]
  selectivity ratio: 257
Plasmodium berghei [8]
  Activity: 23.4%
Plasmodium berghei [9]
  inhibition in vivo at 50 mg/kg: 26.8%
Plasmodium berghei [10]
  MSD: 6.8 days

## COc1cc2nc(Nc3ccncc3)nc(NCc3ccncc3)c2cc1OC.Cl.Cl
Plasmodium berghei [2]
  inhibition in vivo at 66.3 mg/kg: 29.4%
Plasmodium berghei [3]
  MSD: 7.7 days

## COc1cc2nc(Nc3ccncc3)nc(NCc3cccnc3)c2cc1OC
Plasmodium falciparum
  IC50: 0.0128 µM
L6
  IC50: 138 µM
[1]
  selectivity ratio: 10700

## CCCCNc1nc(NCc2ccncc2)nc2cc(OC)c(OC)cc12
Plasmodium falciparum
  IC50: 0.00816 µM
L6
  IC50: 11 µM
[1]
  selectivity ratio: 1360

## COc1cc2nc(N3CCC(C(N)=O)CC3)nc(NCc3ccccc3)c2cc1OC
Plasmodium falciparum
  IC50: 0.18 µM
L6
  IC50: 4.98 µM
[1]
  selectivity ratio: 27.7

## CCNc1nc(OC)nc2cc(OC)c(OC)cc12
Plasmodium falciparum
  IC50: 34.8 µM
L6
  IC50: 67.3 µM
[1]
  selectivity ratio: 1.9

## CCCCNc1nc(N2CCCC2)nc2cc(OC)c(OC)cc12
Plasmodium falciparum
  IC50: 0.0018 µM
L6
  IC50: 61.8 µM
Plasmodium berghei [8]
  Activity: 10.8%
Plasmodium berghei [9]
  inhibition in vivo at 50 mg/kg: 60%
Plasmodium berghei [10]
  MSD: 6.6 days

## COc1cc2nc(Nc3ccncc3)nc(Nc3ccccc3C(F)(F)F)c2cc1OC
Plasmodium falciparum
  IC50: 0.0226 µM
L6
  IC50: 138 µM
[1]
  selectivity ratio: 6100

## COc1cc2nc(N3CCCC3)nc(N3CCCC3)c2cc1OC
Plasmodium falciparum
  IC50: 1.04 µM
L6
  IC50: 3.96 µM
[1]
  selectivity ratio: 3.8

## COc1cc2nc(N3CCCC3)nc(NC(C)CCc3ccccc3)c2cc1OC (stereo unspecified)
Plasmodium falciparum
  IC50: 0.0073 µM
L6
  IC50: 4.48 µM
[1]
  selectivity ratio: 613

## CCNc1nc(Nc2ccncc2)nc2cc(OC)c(OC)cc12
Plasmodium falciparum
  IC50: 0.00307 µM
L6
  IC50: 55.1 µM
[1]
  selectivity ratio: 17900

## CCCCCCCCNc1nc(N2CCCC2)nc2cc(OC)c(OC)cc12
Plasmodium falciparum
  IC50: 0.0014 µM
L6
  IC50: 1.48 µM
[1]
  selectivity ratio: 1060

## COc1cc2nc(Nc3ccncc3)nc(NCc3ccncc3)c2cc1OC
Plasmodium falciparum
  IC50: 0.0309 µM
L6
  IC50: 138 µM
[1]
  selectivity ratio: 4470

## COc1cc2nc(Nc3ccncc3)nc(Nc3ccccc3C)c2cc1OC
Plasmodium falciparum
  IC50: 0.049 µM
L6
  IC50: 213 µM
[1]
  selectivity ratio: 4350

## COc1cc2nc(Nc3ccncc3)nc(NC(C)c3ccccc3)c2cc1OC (stereo unspecified)
Plasmodium falciparum
  IC50: 0.0004 µM
L6
  IC50: 62.7 µM
[1]
  selectivity ratio: 156000

## CCCCNc1nc(NC(C)C)c2cc(OC)c(OC)cc2n1
Plasmodium falciparum
  IC50: 0.00314 µM
L6
  IC50: 5.31 µM
[1]
  selectivity ratio: 1690

## CCCCNc1nc(NCc2cccnc2)nc2cc(OC)c(OC)cc12
Plasmodium falciparum
  IC50: 0.00217 µM
L6
  IC50: 11.1 µM
[1]
  selectivity ratio: 5120

## COc1cc2nc(Nc3cccnc3)nc(NC(C)C)c2cc1OC
Plasmodium falciparum
  IC50: 0.0147 µM
L6
  IC50: 249 µM
[1]
  selectivity ratio: 16900

## COc1cc2nc(N3CCCC3)nc(NCc3cccnc3)c2cc1OC
Plasmodium falciparum
  IC50: 0.0136 µM
L6
  IC50: 27.3 µM
[1]
  selectivity ratio: 2000

## CCC(C)Nc1nc(Nc2ccncc2)nc2cc(OC)c(OC)cc12 (stereo unspecified)
Plasmodium falciparum
  IC50: 0.00283 µM
L6
  IC50: 47.7 µM
[1]
  selectivity ratio: 16800

## COc1cc2nc(Nc3ccncc3)nc(NC(C)C)c2cc1OC
Plasmodium falciparum
  IC50: 0.0029 µM
L6
  IC50: 81.4 µM
[1]
  selectivity ratio: 28000

## CCCCNc1nc(NCCCC)c2ccccc2n1
Plasmodium falciparum
  IC50: 0.121 µM
L6
  IC50: 3.01 µM
[1]
  selectivity ratio: 25.6
